ChEMBL document CHEMBL3751704, “Diarylthiophenes as inhibitors of the pore-forming protein perforin” (Bioorg Med Chem Lett, 2016)
Activity calls are given as the source filed them. No cut-off for these calls is given here.

Molecular target: T1, Perforin-1 (Homo sapiens) (UniProt P14222)
T1 sequence (whole entry): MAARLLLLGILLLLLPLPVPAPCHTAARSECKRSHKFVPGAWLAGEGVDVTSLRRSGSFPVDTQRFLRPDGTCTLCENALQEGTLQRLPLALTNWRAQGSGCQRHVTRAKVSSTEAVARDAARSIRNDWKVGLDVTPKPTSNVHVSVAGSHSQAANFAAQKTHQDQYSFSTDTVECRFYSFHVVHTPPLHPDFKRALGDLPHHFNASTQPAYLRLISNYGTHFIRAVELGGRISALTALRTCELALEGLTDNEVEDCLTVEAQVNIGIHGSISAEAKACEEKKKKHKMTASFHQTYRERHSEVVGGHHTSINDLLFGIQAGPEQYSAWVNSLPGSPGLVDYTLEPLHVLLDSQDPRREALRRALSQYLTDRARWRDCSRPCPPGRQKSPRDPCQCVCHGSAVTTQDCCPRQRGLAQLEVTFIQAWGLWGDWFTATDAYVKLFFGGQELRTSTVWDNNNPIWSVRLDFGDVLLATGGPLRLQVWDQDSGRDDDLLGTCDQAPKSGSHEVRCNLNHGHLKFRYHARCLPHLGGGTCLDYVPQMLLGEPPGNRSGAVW
Test: Inhibition of perforin released from human KHYG-1 NK cells assessed as inhibition of perforin mediated lysis of human K562 cells at 20 uM by measuring 51Cr release incubated for 20 mins by gamma counting analysis relative to control
Format: cell-based
Conditions: in the assay text read “incubated for 30 mins” for “incubated for 20 mins”
In short: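 KHYG-1 human NK effector cells preincubated with inhibitor (20 μM) in medium for 30 min at room temperature. 51Cr-labelled K562 leukaemia target cells then added and incubated 4 h at 37 °C. Lysis read as 51Cr release. Percent inhibition calculated against untreated control.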

- inhibition: inactive
Structure (SMILES): CS(=O)(=O)Nc1ccc(-c2ccc(-c3ccc4c(c3)COC4=O)s2)cc1
